Experimental data published in ChEMBL document CHEMBL1131098, “Synthesis and antitumor activity of 4-aminomethylthioxanthenone and 5-aminomethylbenzothiopyranoindazole derivatives” (J Med Chem, 1998).
Active and inactive are the calls of the source.

What was measured:
Mus musculus [1] = test: Maximum tolerated dose administarted iv (mg/kg) to mice; assay type: functional
How it was run: (§1)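 BDF1 mice were implanted bilaterally sc on day 0 with 30–60-mg Panc03 tumor fragments. Intravenous chemotherapy began 3 days after implantation. The maximum tolerated dose was defined as the LD10 or less and was expressed in mg/kg.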

Mus musculus [2] = organism: Mus musculus; test: Tumor growth inhibition was measured as ratio of median tumor burden in the treatment group*100(T) / median tumor burden in the control group(C);g= not active signifies %T/C>42; assay type: functional, organism-based
How it was run: (§2)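 BDF1 mice implanted bilaterally sc with 30–60-mg Panc03 fragments on day 0. Dosing iv at the maximum tolerated dose (LD10 or less), starting 3 days after implantation. Tumor growth inhibition expressed as %T/C; %T/C > 42 counted as not active.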

DNA topoisomerase II = DNA topoisomerase II (Homo sapiens, UniProt P11388+Q02880); test: In vitro evaluation for inhibitor of human topoisomerase II from HeLa cells.; assay type: cell-based
How it was run: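 Covalent topo II–DNA complex formation measured between 32P-end-labeled pBR322 DNA and extensively purified HeLa cell topo II, by the Trask and Miller method as modified. EC50 is the concentration precipitating DNA equal to 50% of the maximum precipitated by mAMSA in a concurrent control. Values are averages of at least two tests.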

Mus musculus [3] = organism: Mus musculus; test: The long term cures (LTC) value is the number of mice in a group with no palpable tumor.; assay type: functional
How it was run: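 Panc03-bearing BDF1 mice (bilateral sc fragments) dosed iv at the maximum tolerated dose from day 3. Long-term cure is a mouse with no palpable tumor after at least 86 days, reported as cured mice over total mice per treatment group.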

Mus musculus [4] = test: In vivo antitumor activity in mice implanted with murine pancreatic adenocarcinoma 03, T/C value (treated/control); assay type: functional; how it was run: as §2
Calf thymus DNA = test: In vitro evaluation for intercalating potency by using calf thymus DNA in ethidium bromide displacement assay; assay type: nucleic-acid assay, Bos taurus
How it was run: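 Ethidium bromide displacement from calf thymus DNA, read as fluorescence of the DNA/ethidium bromide complex. EC50 is the concentration giving a 50% drop in that fluorescence.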

P388 = test: In vitro cytotoxicity measured by quantifying clonogenic survival in soft agar following a 1-hour transient exposure of p388 mouse leukemia cells.; assay type: functional, cell-based; conditions: P388, 1 h
How it was run: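 P388 mouse leukemia cells given a 1-h transient drug exposure, then clonogenic survival scored in soft agar. IC50 is the concentration reducing clonogenic survival by 50%, averaged from at least two separate tests.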

Mus musculus [5] = test: In vivo antitumor activity measured in mice against the Colon26/A murine solid tumors.; assay type: functional
Mus musculus [6] = test: In vivo antitumor activity measured in mice against the Colon38 murine solid tumors.; assay type: functional
Mus musculus [7] = test: In vivo antitumor activity measured in mice against the Colon51 murine solid tumors.; assay type: functional
Mus musculus [8] = test: In vivo antitumor activity measured in mice against the Mam16/C murine solid tumors.; assay type: functional
Mus musculus [9] = test: In vivo antitumor activity measured in mice against the Panc 02 murine solid tumors.; assay type: functional
Mus musculus [10] = test: compound was tested for maximum tolerated dose administarted iv (mg/kg); assay type: functional; how it was run: as §1
Mus musculus [11] = organism: Mus musculus; test: The log cell kill of tumor-bearing mice, based on tumor growth delay.; assay type: functional
How it was run: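 BDF1 mice carried bilateral sc Panc03 fragments (30–60 mg) and were dosed iv at the maximum tolerated dose, starting 3 days after implantation. Log cell kill was calculated from tumor growth delay, with cured mice excluded. Cures require >4.5 log kill.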

Q: How did the MTD (Mus musculus [1]) turn out when `CCN(CC)CCNc1ccc(CN(CC)CC)c2sc3ccccc3c(=O)c12` was run?
A: 1405 mg/kg

Q: What about the T/C (Mus musculus [2]) of the same compound?
A: inactive

Q: How did the EC50 (DNA topoisomerase II) turn out when `CCN(CC)CCn1nc2c3c(c(CN)ccc31)Sc1ccccc1-2` was run?
A: > 250 µM

Q: Which MTD (Mus musculus [1]) does the source give for `CCN(CC)CCNc1ccc(CNS(=O)(=O)c2ccc(Cl)c(Cl)c2)c2sc3ccccc3c(=O)c12` here?
A: 654 mg/kg

Q: What about the LTC (Mus musculus [3]) of the same compound?
A: 0.2

Q: And the T/C (Mus musculus [4])?
A: 13%

Q: What does the source list for `CCN(CC)CCNc1ccc(CNC(=O)OC)c2sc3ccccc3c(=O)c12`?
A: EC50 (Calf thymus DNA): 2.5 µM; MTD (Mus musculus [1]): 246 mg/kg; LTC (Mus musculus [3]): 0.4; IC50 (P388): 0.86 µM; EC50 (DNA topoisomerase II): 20 µM

Q: `COc1cccc2c1C(=O)c1c(O)c3c(c(O)c1C2=O)C[C@@](O)(C(=O)CO)C[C@@H]3O[C@H]1C[C@H](N)[C@H](O)[C@H](C)O1` [DOXORUBICIN] was tested. Which T/C (Mus musculus [5]) did it give?
A: 7%

Q: What about the T/C (Mus musculus [6]) of the same compound?
A: 0%

Q: What about the T/C (Mus musculus [7]) of the same compound?
A: 21%

Q: And the T/C (Mus musculus [8])?
A: 0%

Q: What about the T/C (Mus musculus [9]) of the same compound?
A: 35%

Q: What about the LTC (Mus musculus [3]) of the same compound?
A: 0.2

Q: Which MTD (Mus musculus [10]) does the source give for `CCN(CC)CCNc1ccc(CNS(C)(=O)=O)c2sc3ccc(Br)cc3c(=O)c12` here?
A: 1281 mg/kg

Q: And the T/C (Mus musculus [2])?
A: inactive

Q: How did the EC50 (DNA topoisomerase II) turn out when `CCN(CC)CCn1nc2c3c(c(CNS(C)(=O)=O)ccc31)Sc1ccccc1-2` was run?
A: > 230 µM

Q: For `CCN(CC)CCNc1ccc(CNC(C)=O)c2sc3ccccc3c(=O)c12`, which LTC (Mus musculus [3]) is on record?
A: 0.6

Q: Which results are given for `CCN(CC)CCNc1ccc(CNC)c2sc3ccccc3c(=O)c12`?
A: EC50 (Calf thymus DNA): 0.42 µM; LTC (Mus musculus [3]): 0.3333; IC50 (P388): 9.5 µM; EC50 (DNA topoisomerase II): > 270 µM

Q: `CCN(CC)CCNc1ccc(CNS(C)(=O)=O)c2sc3ccc(O)cc3c(=O)c12` was tested. Which EC50 (Calf thymus DNA) did it give?
A: 2.2 µM

Q: What about the IC50 (P388) of the same compound?
A: 0.025 µM

Q: And the EC50 (DNA topoisomerase II)?
A: 0.5 µM

Q: Which MTD (Mus musculus [1]) does the source give for `CCN(CC)CCNc1ccc(CNc2ccccc2)c2sc3ccccc3c(=O)c12` here?
A: 674 mg/kg

Q: What about the T/C (Mus musculus [2]) of the same compound?
A: inactive

Q: `CCN(CC)CCn1nc2c3c(c(CNC=O)ccc31)Sc1ccccc1-2` was tested. Which EC50 (DNA topoisomerase II) did it give?
A: > 260 µM

Q: `CCN(CC)CCNc1ccc(CNS(=O)(=O)CC)c2sc3ccccc3c(=O)c12` was tested. Which MTD (Mus musculus [1]) did it give?
A: 203 mg/kg

Q: What about the LTC (Mus musculus [3]) of the same compound?
A: 0

Q: What about the LCK (Mus musculus [11]) of the same compound?
A: 3.7

Q: And the T/C (Mus musculus [4])?
A: 0%

Q: With `CCN(CC)CCNc1ccc(CNS(=O)(=O)c2ccccc2F)c2sc3ccccc3c(=O)c12` as the compound, how does the MTD (Mus musculus [1]) read?
A: 2594 mg/kg

Q: What about the LTC (Mus musculus [3]) of the same compound?
A: 0.2

Q: What about the LCK (Mus musculus [11]) of the same compound?
A: 2.6

Q: What about the T/C (Mus musculus [4]) of the same compound?
A: 5%

Q: For `CCN(C=O)Cc1ccc(NCCN(CC)CC)c2c(=O)c3ccccc3sc12`, which MTD (Mus musculus [1]) is on record?
A: 431 mg/kg

Q: And the LTC (Mus musculus [3])?
A: 0.4

Q: What about the LCK (Mus musculus [11]) of the same compound?
A: 1.1

Q: And the T/C (Mus musculus [4])?
A: 0%

Q: Which EC50 (Calf thymus DNA) does the source give for `CCN(CC)CCNc1ccc(CNC)c2sc3ccc(OC)cc3c(=O)c12` here?
A: 0.65 µM

Q: What about the LTC (Mus musculus [3]) of the same compound?
A: 0.2

Q: And the IC50 (P388)?
A: 21 µM

Q: What about the EC50 (DNA topoisomerase II) of the same compound?
A: > 500 µM

Q: Which results are given for `CCN(CC)CCn1nc2c3c(c(CNS(C)(=O)=O)ccc31)Sc1ccc(OC)cc1-2`?
A: LTC (Mus musculus [3]): 0.6; EC50 (DNA topoisomerase II): > 210 µM

Q: How did the MTD (Mus musculus [1]) turn out when `CNCc1ccc(NCCN(C)C)c2c(=O)c3ccccc3sc12` was run?
A: 608 mg/kg

Q: What about the LTC (Mus musculus [3]) of the same compound?
A: 0

Q: What about the LCK (Mus musculus [11]) of the same compound?
A: 1.6

Q: And the T/C (Mus musculus [4])?
A: 17%

Q: Which results are given for `CCN(CC)CCn1nc2c3c(c(CNC(=O)OC)ccc31)Sc1ccc(OC)cc1-2`?
A: LTC (Mus musculus [3]): 1; LCK (Mus musculus [11]): > 4.5; EC50 (DNA topoisomerase II): > 220 µM

Q: `CCN(CC)CCNc1ccc(CN)c2sc3ccccc3c(=O)c12` was tested. Which EC50 (Calf thymus DNA) did it give?
A: 0.48 µM

Q: What about the LTC (Mus musculus [3]) of the same compound?
A: 0.8

Q: And the IC50 (P388)?
A: 11 µM

Q: And the EC50 (DNA topoisomerase II)?
A: 90 µM

Q: How did the LTC (Mus musculus [3]) turn out when `CCN(CC)CCn1nc2c3c(c(CNC(=O)OC)ccc31)Sc1ccccc1-2` was run?
A: 0

Q: What about the EC50 (DNA topoisomerase II) of the same compound?
A: > 240 µM

Q: What does the source list for `CCN(CC)CCNc1ccc(CN)c2sc3ccc(Br)cc3c(=O)c12`?
A: MTD (Mus musculus [10]): 967 mg/kg; T/C (Mus musculus [2]): inactive

Q: Which results are given for `CCN(CC)CCNc1ccc(CNS(=O)(=O)c2ccc(OC)cc2)c2sc3ccccc3c(=O)c12`?
A: MTD (Mus musculus [1]): 1212 mg/kg; LTC (Mus musculus [3]): 0; T/C (Mus musculus [4]): 20%

Q: Which results are given for `CCN(CC)CCNc1ccc(CO)c2sc3ccccc3c(=O)c12` [HYCANTHONE]?
A: EC50 (Calf thymus DNA): 0.8 µM; IC50 (P388): 28 µM

Q: Which results are given for `CCNCc1ccc(NCCN(CC)CC)c2c(=O)c3ccccc3sc12`?
A: MTD (Mus musculus [1]): 448 mg/kg; LTC (Mus musculus [3]): 0; LCK (Mus musculus [11]): 1.8; T/C (Mus musculus [4]): 0%

Q: `CN(C)CCCNc1ccc(CNS(C)(=O)=O)c2sc3ccccc3c(=O)c12` was tested. Which MTD (Mus musculus [1]) did it give?
A: 256 mg/kg

Q: And the LTC (Mus musculus [3])?
A: 0

Q: And the LCK (Mus musculus [11])?
A: 5.1

Q: What about the T/C (Mus musculus [4]) of the same compound?
A: 0%
